High-throughput results from PubChem BioAssay.
KDM4C inh: inhibitors of human demethylase GASC-1 KDM4C. Q9H3R0. GST-KDM4C 2-372, H3K9me3 peptide, LANCE TR-FRET. inhibition, % at 12.5 µM. 0.15% of 96,000 active. AID 720574;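 active = mean replicate inhibition above about 25%, with at least 55% of replicates also reaching it, limit read from the data, passing the limit was not always enough; inconclusive = only one of those two conditions met; inactive = neither condition met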
Target sequence (Q9H3R0 2-372 limits assumed): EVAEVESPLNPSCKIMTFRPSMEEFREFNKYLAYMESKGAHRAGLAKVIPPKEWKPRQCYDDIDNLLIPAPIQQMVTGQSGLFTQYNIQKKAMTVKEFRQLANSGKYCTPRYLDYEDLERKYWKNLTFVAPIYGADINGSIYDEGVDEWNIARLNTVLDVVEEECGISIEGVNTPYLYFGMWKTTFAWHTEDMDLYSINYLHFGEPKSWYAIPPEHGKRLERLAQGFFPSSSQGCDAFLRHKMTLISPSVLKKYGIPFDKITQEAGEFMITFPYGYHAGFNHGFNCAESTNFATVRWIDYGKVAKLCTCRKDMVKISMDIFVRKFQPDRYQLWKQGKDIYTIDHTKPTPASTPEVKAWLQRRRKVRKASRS
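Material: GST-tagged GASC-1 (JMJD2C) catalytic fragment, aa 2-372. Input: enzyme final amount 10 nM. Medium: HEPES buffer, pH 7.5, plus ascorbate. Reagent: H3K9me3 peptide substrate, Fe(II), 2-oxoglutarate. Doses: single dose. Times: reaction 30 min RT, detection step 1 h RT. Measured by: LANCE TR-FRET. Evaluation: Fall in 671/618 emission ratio as inhibition.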
IDH1 R132H inh: IDH1 R132H (human) inhibition | IDH1 R132H reductase, diaphorase/resazurin fluorescence, 60 min | inhibition, % at 10 µM | O75874 | 0.18% of 70,000 active; in the data active = inhibition above about 34%; inconclusive = no clear call, values can overlap the other calls; inactive = below about 11%;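 note: 0% = DMSO and 100% = no enzyme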
T cruzi growth-1: inhibitors of T. cruzi proliferation | T. cruzi beta-gal in NIH3T3, GalScreen luminescence, 90 h | inhibition, % at 8.34 µM | 5.9% of 77,000 active;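 active = mean inhibition above about 93%, with at least 55% of replicates each passing it, limit read from the data, passing the limit was not always enough; inconclusive = only one of those two conditions holds; inactive = neither condition holds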
Pf Dd2 growth: P. falciparum Dd2 growth inhibition. activity change, % at 10 µM. 2.3% of 94,000 active. AID 1159554. SYBR Green, 72 h; hits give low values; in the data active = activity change below about -80%; inconclusive = no clear call, values can overlap the other calls
T cruzi growth-2: blocks T. cruzi growth in NIH3T3 host cells; shares compounds with T cruzi growth-1; T. cruzi beta-gal in NIH3T3, GalScreen luminescence, 90 h; inhibition, % at 8.35 µM; 72% of 5,600 active; AID 651739;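 active = mean replicate inhibition above about 95% and at least 55% of replicates individually reaching it, limit read from the data; inconclusive = only one of the two criteria is met; inactive = neither criterion is met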
T cruzi growth-3: blocks T. cruzi growth in NIH3T3 host cells; T. cruzi beta-gal in NIH3T3, GalScreen luminescence, 90 h; 21% of 5,600 active; shares compounds with T cruzi growth-1; inhibition, % at 2.09 µM;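 active = mean inhibition above about 95%, with at least 55% of replicates also reaching it, limit read from the data; inconclusive = meets just one of the two conditions; inactive = meets neither condition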;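 note: plate controls were neutral control median for no effect and positive control median for full effect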
3T3 cytotox: cytotoxicity in mouse NIH/3T3 fibroblasts; shares compounds with T cruzi growth-1; NIH/3T3 viability, CellTiter-Glo ATP luminescence, 90 h; cytotoxicity (signal decrease), % at 8.35 µM; 14% of 5,600 active; AID 651742;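 active = mean signal decrease across replicates above about 35% based on untreated-well scatter, with enough replicates individually passing, limit read from the data; inconclusive = no rule stated though some were filed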;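 note: 0% = median of neutral control wells and 100% = median of positive control wells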
NIH3T3 tox 2: cytotoxicity in mouse NIH/3T3 fibroblasts; NIH/3T3 viability, CellTiter-Glo ATP luminescence, 90 h; inhibition, % at 24.9 µM; AID 651744; 56% of 5,600 active; shares compounds with T cruzi growth-1;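 active = mean loss of cell viability signal at or above a set limit, and enough replicates individually reaching it; inconclusive = meets only the mean limit or only the replicate share; inactive = meets neither condition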;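 note: 0% = median of neutral control wells and 100% = median of positive control wells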
The depositor's hits bear a star; ? = inconclusive; . = no result given. A selection: hits, their analogues and other compounds. The true share with any hit is near 5.8%.

SMILES	KDM4C inh	IDH1 R132H inh	T cruzi growth-1	Pf Dd2 growth	T cruzi growth-2	T cruzi growth-3	3T3 cytotox	NIH3T3 tox 2
Cc1noc(C)c1S(=O)(=O)Nc1ccc2c(c1)C(=O)N([C@H](C)CO)C[C@H](C)[C@@H](CN(C)Cc1ccc(C(=O)Nc3ccccc3N)cc1)OCCCC[C@@H](C)O2	1	.	.	?	.	.	.	.
COc1ccc(CN(C)C[C@H]2OCCCC[C@@H](C)Oc3ccc(NS(=O)(=O)c4ccc(OC)cc4)cc3C(=O)N([C@@H](C)CO)C[C@H]2C)cc1	0	-1	37	-42	.	.	.	.
C[C@H](CO)N1C[C@H](C)[C@H](CN(C)C)Oc2cc(C#CCC3CCCC3)ccc2S1(=O)=O	0	0	17	-51	.	.	.	.
COc1ccc(C(=O)Nc2ccc3nc(SCC(=O)N4CCOCC4)sc3c2)cc1OC	.	0	.	.	.	.	.	.
C[C@@H]1CN([C@H](C)CO)S(=O)(=O)c2ccc(-c3cccc(F)c3)cc2O[C@H]1CN(C)C(=O)Nc1cc(F)ccc1F	-2	4	115*	-43	96*	78	64*	81*
COc1cccc(NC(=O)N(C)C[C@@H]2Oc3cc(C#Cc4ccc(F)cc4)ccc3S(=O)(=O)N([C@@H](C)CO)C[C@H]2C)c1	0	-1	105*	-44	109*	105*	48*	30*
O=C(NC1CCC1)[C@@H]1[C@@H](CO)[C@@H]2Cn3c(ccc(-c4cccc(F)c4)c3=O)[C@H]1N2Cc1cocn1	0	.	100*	.	61	17	21	12
COc1cccc(S(=O)(=O)N(C)C[C@@H]2Oc3ncc(C#CCC(C)C)cc3C(=O)N([C@@H](C)CO)C[C@H]2C)c1	0	.	111*	-54	107*	85	-1	77*
OC[C@@H]1[C@H](c2ccc(Br)cc2)[C@H]2CN(Cc3ccccn3)CCCCN12	1	.	97*	-7	99*	58	-1	0
CCCc1cn(CC[C@@H]2CC[C@H](NS(=O)(=O)c3ccc(-c4ccccc4)cc3)[C@@H](CO)O2)nn1	0	0	-2	-76	.	.	.	.
COc1ccc(NC(=O)CN(c2ccc(OC)c(Cl)c2)S(C)(=O)=O)cc1Cl	.	0	.	.	.	.	.	.
C[C@H](CO)N1C[C@H](C)[C@H](CN(C)S(=O)(=O)c2ccc(F)cc2)Oc2cc(Br)ccc2S1(=O)=O	-2	-6	98*	-7	100*	29	33	65*
CCCC(=O)N1CCC2(CC1)CN(Cc1nccs1)[C@H](CO)c1[nH]c3cc(OC)ccc3c12	-1	.	.	-43	.	.	.	.
COc1ccccc1C#Cc1ccc2c(c1)O[C@@H](CN(C)Cc1ccncc1)[C@H](C)CN([C@H](C)CO)S2(=O)=O	1	0	121*	?	96*	97*	83*	105*
C[C@@H]1CN([C@H](C)CO)S(=O)(=O)c2ccc(C#CC3CCCC3)cc2O[C@H]1CN(C)C(=O)c1cccc(F)c1	-1	.	123*	-85*	101*	90	5	103*
C[C@H](CO)N1C[C@H](C)[C@H](CN(C)Cc2ccc(Oc3ccccc3)cc2)Oc2ccc(N(C)C)cc2CC1=O	0	.	65	-25	.	.	.	.
CC(=O)OC1/C=C(/C(=O)O)CC/C=C(/C)C(=O)/C=C\C1(C)C (stereo unspecified)	.	1	.	.	.	.	.	.
CC(C)NC(=O)N1CCCCN2[C@H](C1)[C@@H](c1ccc(C#Cc3ccccc3)cc1)[C@@H]2CO	-1	.	76	4	.	.	.	.
C[C@@H]1CCCCO[C@@H](CN(C)CC2CC2)[C@H](C)CN([C@H](C)CO)C(=O)c2cc(NC(=O)Nc3ccc(C(F)(F)F)cc3)ccc2O1	0	4	53	-69	.	.	.	.
Cc1ccc(S(=O)(=O)N(C)C[C@@H]2OCCCC[C@H](C)Oc3ccc(NS(=O)(=O)c4ccc(Cl)cc4)cc3C(=O)N([C@H](C)CO)C[C@H]2C)cc1	1	-2	91	-50	.	.	.	.
CN1C(=O)c2cc(NS(=O)(=O)c3ccc(Cl)cc3)ccc2OC[C@@H]2O[C@H](CC(=O)N3CCc4ccccc4C3)CC[C@@H]21	2	.	107*	6	108*	58	-1	8
Cc1ccc(S(=O)(=O)Nc2ccc3c(c2)C(=O)N([C@@H](C)CO)C[C@@H](C)[C@@H](CN(C)C(=O)NC2CCCCC2)OCCCC[C@@H](C)O3)cc1	-1	0	101*	-11	99*	71	-21	31
C[C@@H]1CN([C@H](C)CO)C(=O)c2cc(NC(=O)Nc3cccc4ccccc34)ccc2O[C@@H](C)CCCCO[C@H]1CN(C)Cc1ccc(Cl)c(Cl)c1	0	1	.	-70	.	.	.	.
COc1cccc(NC(=O)N(C)C[C@H]2Oc3ncc(C#Cc4ccc(F)cc4)cc3C(=O)N([C@@H](C)CO)C[C@@H]2C)c1	-4	.	121*	-46	106*	100*	23	38*
O=C(Nc1ccc(Cl)cc1)NC(Cc1ccccc1)C(=O)O (stereo unspecified)	.	0	.	.	.	.	.	.
SMILES	KDM4C inh	IDH1 R132H inh	T cruzi growth-1	Pf Dd2 growth	T cruzi growth-2	T cruzi growth-3	3T3 cytotox	NIH3T3 tox 2
COC(=O)c1cn(CC(=O)Nc2ccccc2C(F)(F)F)c2ccccc12	.	0	.	.	.	.	.	.
O=C(Nc1cc(F)ccc1F)N1CCCCN2[C@H](CO)[C@H](c3ccc(-c4ccccc4)cc3)[C@H]2C1	-1	.	41	-71	.	.	.	.
C[C@H](CO)N1C[C@H](C)[C@H](CN(C)Cc2ccc3c(c2)OCO3)Oc2ccc(NC(=O)Nc3cccc4ccccc34)cc2C1=O	-1	0	105*	6	?	104*	32	67*
C[C@H](CO)N1C[C@H](C)[C@H](CN(C)S(=O)(=O)c2cccc(C#N)c2)OCc2ccccc2-c2c(n(C)c3ccccc23)C1=O	0	-3	101*	-83*	105*	42	-4	4
CC(C)C#Cc1ccc2c(c1)O[C@@H](CN(C)C(=O)c1ccccc1)[C@H](C)CN([C@H](C)CO)S2(=O)=O	0	0	99*	-76	104*	46	46*	39*
COc1ccc(NC(=O)Nc2ccc3c(c2)C(=O)N([C@H](C)CO)C[C@H](C)[C@@H](CN(C)S(=O)(=O)c2ccc(C)cc2)OCCCC[C@H](C)O3)cc1	4	16	61	-54	.	.	.	.
OCc1ccc(-c2ccncc2)cc1	.	0	.	.	.	.	.	.
Cc1cccc(C)c1NC(=O)CN(C1CCCCC1)S(=O)(=O)c1ccc(Cl)cc1	.	0	.	.	.	.	.	.
CC(C)=CCN(CC#Cc1ccccc1)[C@H](CO)c1ccccc1	.	-1	.	.	.	.	.	.
C[C@@H]1CCCCO[C@@H](CN(C)C(=O)Nc2cccc3ccccc23)[C@@H](C)CN([C@@H](C)CO)C(=O)c2cc(N(C)C)ccc2O1	-2	0	57	-76	.	.	.	.
C[C@@H]1CN([C@@H](C)CO)C(=O)c2cc(NS(=O)(=O)c3ccccc3)ccc2O[C@H]1CN(C)Cc1ccc(C(F)(F)F)cc1	0	.	94	10	.	.	.	.
C[C@@H]1CCCCO[C@H](CN(C)C(=O)Nc2ccc3c(c2)OCO3)[C@@H](C)CN([C@H](C)CO)C(=O)c2cc(NC(=O)Nc3ccc(C(F)(F)F)cc3)ccc2O1	1	.	93	-42	.	.	.	.
